The list is not random: actives were taken first. Their share in the collection is about 3.7%.
proCasp7 act: counter-screen: procaspase-7 (human) activation | P55210 | recombinant procaspase-7, Ac-DEVD-pNA absorbance 405 nm; D23A/D198A/D206A triple mutant, cannot self-cleave; scale: DMSO 0, 5 µM enzyme 100 | activation, % at 8.5 µM | 330,000 compounds, 0.093% hits | AID 463210;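 active = percent activation above the screen-wide mean plus 3 SD, cut at about 25% in these data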
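System: Procaspase-7 triple mutant (PC-7 D3A); measure: % activation from two-timepoint absorbance difference, scaled to controls; times: 1 h compound preincubation, 2 h substrate cleavage, 25 °C; also added: Ac-DEVD-pNA substrate, 400 µM as added; measured by: Epi-absorbance of released pNA at 405 nm, two timepoints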
proCasp3 act: activates human procaspase-3 | activation, % at 8.5 µM | AID 463141 | recombinant procaspase-3 D3A, Ac-DEVD-pNA absorbance 405 nm | 330,000 compounds, 0.11% hits;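 active = activation above the mean of all tested compounds plus 3 SD, cut at about 21% in these data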;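 also: 0% = DMSO alone and 100% = DMSO wells spiked with extra 5 µM PC-3 D3A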
Target sequence (P42574 whole entry D9A/D28A/D175A): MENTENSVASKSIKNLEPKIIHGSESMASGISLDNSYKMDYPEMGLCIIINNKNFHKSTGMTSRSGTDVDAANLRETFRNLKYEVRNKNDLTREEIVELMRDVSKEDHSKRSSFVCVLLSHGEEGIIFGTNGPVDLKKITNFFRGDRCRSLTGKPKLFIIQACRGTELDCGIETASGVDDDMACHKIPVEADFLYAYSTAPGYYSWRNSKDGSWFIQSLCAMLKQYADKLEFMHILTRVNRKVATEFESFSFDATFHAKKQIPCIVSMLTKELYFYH
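assay system = Procaspase-3 D3A mutant | signal = absorbance at 405 nm, 0 and 120 min | times = 1 h preincubation plus 2 h reaction at 25 °C | repeats = single replicate | read-out = % activation between DMSO and enzyme-spiked controls | medium = Zinc-free HEPES saline buffer with Triton X-100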
NR3A LBD binder: modulates the human NR3A ligand-binding domain. NR3A LBD differential scanning fluorimetry, Tm shift; 0% = protein alone, 100% = glycine-bound protein. Tm shift relative to glycine control, % at 25 µM. 340,000 compounds, 2.5% hits. AID 1259313;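 active = melting temperature shift of at least 10% of the positive control shift, at one fixed dose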
MPTP inh: blocks calcium-induced mitochondrial swelling; isolated mouse mitochondria, Ca2+ swelling absorbance, 30 min; inhibition, % at 10 µM; 360,000 compounds, 1.4% hits; AID 602449;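 active = inhibition of 50% or more, scaled per plate between neutral and stimulator controls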;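 also: 0% = DMSO wells given calcium and 100% = 1 mM EGTA wells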
aDG glyco act: alpha-DG glycosylation activation | Pro5-aDG cells, alpha-DG glycosylation AlphaScreen (IIH6); 0% Pro5, 100% B10-LARGE cell signal | activation, % at 10 µM | 360,000 compounds, 0.22% hits | AID 624168;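 active = activation of at least 8% versus controls, or a plate z-score of at least 8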;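 also: Pro5 are CHO cells carrying HIG-tagged alpha-DG that lacks glycosylation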
Rh123 counter: Rhodamine 123 counter-screen of mitochondrial pore hits | shares compounds with MPTP inh | isolated mitochondria, membrane potential, Rhodamine 123 fluorescence | inhibition, % at 10 µM | 5,000 compounds, 78% hits; in the data active = inhibition above about 22%;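 also: 0% = DMSO vehicle and 100% = positive control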
MPTP abs DR: dose response confirmation of mitochondrial permeability transition pore inhibitors; shares compounds with MPTP inh; isolated mitochondria swelling, absorbance; IC50, µM; 780 compounds, 58% hits; AID 651561; in the data active = IC50 below about 20 µM
MPTP counter DR: counter-screen for mitochondrial permeability transition pore inhibitors, dose response; shares compounds with MPTP inh; isolated mitochondria counterscreen, fluorescence read-out; IC50, µM; 780 compounds, 49% hits; in the data active = IC50 below about 80 µM
An asterisk follows results filed as active; nt = no result given.

SMILES	proCasp7 act	proCasp3 act	NR3A LBD binder	MPTP inh	aDG glyco act	Rh123 counter	others
O=[N+]([O-])c1ccc2[nH]c3c(c2c1)CCCC3	2	5	-3	72*	1	71*
O=C(CSc1nc(-c2cccs2)cc(C(F)(F)F)n1)Nc1cc(OCC(F)(F)C(F)F)cc([N+](=O)[O-])c1	-1	-7	10*	93*	2	80*
Cc1ccsc1/C=N/NC(=O)c1nnn(-c2nonc2N)c1C	2	-7	5	-2	0	nt
CC(=NNC(=S)N1CCCCC1)c1cccc(C)n1	nt	nt	0	0	0	nt
O=C(Cn1cc(COc2ccc(Br)cc2)nn1)c1ccc(O)cc1	nt	nt	-11	1	0	nt
COc1ccc(-c2nnc(CSc3nnc(-c4ccncc4)n3C3CCCCC3)o2)cc1OC	11	-6	-5	5	0	nt
O=c1cc(C(F)(F)F)[nH]c2ccc(C(F)(F)F)cc12	9	-5	-1	61*	0	82*
COc1cc(NC(=O)c2cc(-c3cccc(O)c3)on2)cc(OC)c1OC	2	-1	-10	110*	0	14	MPTP abs DR=2.6*;MPTP counter DR=>80
Cc1[nH]c2ccccc2c1C1=CC(=O)C=CC1=O	nt	nt	-12	52*	0	4
OC(c1cc(Cl)cc(Cl)c1)c1ncc(-c2ccccc2F)[nH]1 (configuration not stated)	nt	nt	nt	22	1	nt
Cc1c(OCC(=O)OC(C)(C)C)ccc2c3c(c(=O)oc12)CCC3	-3	7	1	62*	1	56*
CCN(CC)C(=O)CSc1nc2ccccc2c(=O)[nH]1	9	11	0	66*	0	-1	MPTP abs DR=>100;MPTP counter DR=>80
Cc1cccc(-n2ncc3c2CCCC3NC(=O)c2ccncc2)c1C (configuration not stated)	nt	nt	nt	86*	2	90*
COc1cc(NC(=O)C[n+]2ccc(C(=O)c3ccccc3)cc2)cc(OC)c1	7	1	0	0	0	nt
CCCCc1c(-c2ccccc2Br)ncn1CCc1ccccc1OC	nt	nt	nt	27	0	nt
C/C(=N\N=C1\NC(=O)C(CC(=O)Nc2ccc(Cl)cc2)S1)c1ccco1 (configuration not stated)	9	-2	0	-1	0	nt
CCOc1ccc2nc(S(=O)(=O)NC(=O)C3(C)CCN3C(=O)c3c(C)noc3C)sc2c1 (configuration not stated)	nt	nt	nt	-2	0	nt
O=C(Nc1ccc(Cl)cc1)Nc1nnc(CSCc2ccc(Cl)cc2)s1	-3	-11	24*	84*	0	50*
O=C(NCc1ccncc1)c1ccc(Oc2ccccc2)cc1	10	-2	1	76*	1	39*
Cc1ccc(NC(=O)c2cccc(-n3cnnn3)c2)cc1Cl	3	3	0	3	0	nt
CCC(CC)CC1CN2CCc3cc(OC)c(OC)cc3C2CC1(O)CC (configuration not stated)	nt	nt	nt	0	0	nt
Clc1cccc(Cl)c1/C=C/c1nc2ccccc2[nH]1	3	2	3	95*	0	82*
CCC1CC(=O)CCN1S(=O)(=O)c1ccc(C)cc1 (configuration not stated)	nt	nt	1	0	0	nt
COc1ccccc1CNc1nc(NC(C)C)nc2cc(-c3ccccc3)sc12	nt	nt	nt	75*	3	101*
Clc1ccc(CONc2ncnc3nonc23)c(Cl)c1	-1	8	-6	56*	0	96*
CCOC(=O)C1=CCC(c2ccc(N(CC)CC)cc2)N(S(=O)(=O)c2ccc(C)cc2)C1c1ccc([N+](=O)[O-])cc1 (configuration not stated)	nt	nt	nt	1	-1	nt
CCOC(=O)c1sc(NC(=O)Nc2cccc(Cl)c2)cc1C	-8	4	24*	79*	0	49*
C=CCNc1sc(C(=O)c2ccc(C)cc2)c(N)c1C#N	-6	-113	0	-4	0	nt
